ABCB6 inh MLPCN – human ABCB6 transporter inhibition. 360,000 tested, 0.19% active. Q9NP58. fluorescence ratio to DMSO, % at 10 µM. AID 602162. K562-ABCB6 porphyrin accumulation, flow cytometry, 1 h; stronger effect = lower value;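 active means fluorescence ratio to DMSO below 75%, the collection mean minus 3 SD; inconclusive means too few cells collected in the well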;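 further: signal is porphyrin accumulated inside mitochondria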
Target sequence (Q9NP58 whole entry, looked up): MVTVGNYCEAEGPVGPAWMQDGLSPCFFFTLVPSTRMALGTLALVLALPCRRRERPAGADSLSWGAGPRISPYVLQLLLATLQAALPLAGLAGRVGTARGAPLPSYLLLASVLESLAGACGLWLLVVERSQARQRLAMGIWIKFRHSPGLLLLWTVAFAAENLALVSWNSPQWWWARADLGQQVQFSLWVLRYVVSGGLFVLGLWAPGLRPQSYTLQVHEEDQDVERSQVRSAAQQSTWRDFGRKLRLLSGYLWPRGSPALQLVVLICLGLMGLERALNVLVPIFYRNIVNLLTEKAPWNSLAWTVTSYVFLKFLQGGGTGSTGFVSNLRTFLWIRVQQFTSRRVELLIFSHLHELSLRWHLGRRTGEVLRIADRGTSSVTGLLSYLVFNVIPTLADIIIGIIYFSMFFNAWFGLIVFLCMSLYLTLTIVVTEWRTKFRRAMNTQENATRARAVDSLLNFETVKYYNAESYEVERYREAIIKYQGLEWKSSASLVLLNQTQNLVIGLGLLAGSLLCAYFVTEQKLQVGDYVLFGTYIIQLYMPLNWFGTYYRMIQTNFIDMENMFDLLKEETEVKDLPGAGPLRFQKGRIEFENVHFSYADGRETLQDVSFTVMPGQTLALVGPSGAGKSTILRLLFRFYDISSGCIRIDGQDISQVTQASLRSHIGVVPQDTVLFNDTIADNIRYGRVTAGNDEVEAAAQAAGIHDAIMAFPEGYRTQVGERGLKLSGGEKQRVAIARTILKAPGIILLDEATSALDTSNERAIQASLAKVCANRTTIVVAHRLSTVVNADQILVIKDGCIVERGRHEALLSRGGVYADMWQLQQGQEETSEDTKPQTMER
AHR activator – activators of human aryl hydrocarbon receptor; P35869; AHR-responsive luciferase reporter cells, luminescence; 320,000 tested, 2.5% active; activation, % at 5 µM; in the data active means activation above about 47%
GAA850 FXN act – increases GAA850 frataxin promoter reporter activity. HEK293 lucGAA850 FXN promoter luciferase reporter, 24 h; percent of 10 µM SAHA response. activation, % at 6 µM. 360,000 tested, 0.56% active. AID 540364;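 active means activation above the average of all compounds screened plus 3 SD, cutoff fixed separately per campaign, cut at about 7.5% in these data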
HIF act – HIF pathway transcriptional activation | 300,000 tested, 0.32% active | activation, % at 7.5 µM (by protocol) | U2OS HRE-luciferase reporter, luminescence; normalized: DMSO 0%, desferrioxamine 100%;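 active means mean activation of at least 10% of the iron chelator positive control signal, with at least half of replicates also reaching 10%; inconclusive means mean and replicate majority disagree about reaching 10%; inactive means mean and most replicates under 10%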
SR-BI DiI-HDL act – SR-BI HDL lipid transfer activation. CHO ldlA[mSR-BI] cells, DiI-HDL uptake fluorescence, 3 h; 100 = double the neutral-control signal. activation, % at 12.5 µM. 320,000 tested, 0.096% active. AID 504775;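 active means mean replicate activation of at least 60% and every replicate at or above 60%; inconclusive means mean or all-replicate condition met, but not both; inactive means mean below 60% and not all replicates reaching 60%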
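System: LDL receptor-deficient CHO ldlA cells overexpressing murine SR-BI | Timing: 3 h uptake period with compound, 37 °C | Medium: HEPES-buffered (25 mM, pH 7.4) F12 plus 0.5% BSA | Dosing: Single-point compound dose | Signal: Bottom-read fluorescence, 550/595 nm | Read-out: Retained DiI signal reflecting DiI-HDL uptake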
SR-BI DiI inh – inhibitors of mouse SR-BI mediated HDL lipid uptake | Q61009 | ldlA[mSR-BI] CHO cells, DiI-HDL uptake fluorescence, 3 h | inhibition, % at 12.5 µM | 320,000 tested, 0.96% active | AID 488896;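 active means mean replicate inhibition of at least 70% and a set share of replicates each scoring 70 or more; inconclusive means meets just one of the two criteria; inactive means fails both criteria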
AHR act confirm – confirmation of human aryl hydrocarbon receptor activators; shares compounds with AHR activator; human cells, AHR-responsive luciferase reporter, luminescence; activation, % at 9 µM; 2,300 tested, 87% active; in the data active means activation above about 49%;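 further: HepG2 hepatoma cells carrying a DRE-driven firefly luciferase reporter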
PXR counter – activates human PXR in AHR activator counter-screen; shares compounds with AHR activator; 2,300 tested, 88% active; activation, % at 11.6 µM; cell-based PXR reporter, luciferase luminescence; AID 434939; in the data active means activation above about 11%;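 further: human hepatoma DPX-2 cells expressing full-length human PXR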
Large screens that a line does not name were inactive (follow-up assays come after a bar, where shown). A selection: hits, their analogues and other compounds. The true share with any hit is near 3.9%.

CCOC(=O)c1ccc(-c2ccc(/C=C(\C#N)C(=O)NCC3CCCO3)o2)cc1 (centres undefined)	none
COc1cc(C#Cc2c(-c3cncn3C)n(C)c3ccc(-c4ccc5[nH]ccc5c4)cc23)cc(OC)c1	AHR activator 105 (no result: HIF act) | AHR act confirm 80 | PXR counter 28
Cn1ncc2c(Nc3ccc(Br)cc3)nc(Nc3ccc(Br)cc3)nc21	AHR activator 112 | AHR act confirm 104 | PXR counter 13
Cc1cccc(CCNC(=O)c2cc(S(=O)(=O)N3CCOCC3)cn2C)c1	none
O=C(Nc1cccc2nsnc12)c1ccc(F)cc1	none
CC1CN(CCOc2ccccc2-c2ccccc2)CC(C)O1 (centres undefined)	none
COC(=O)c1c(-c2ccc(OC)cc2)sc2ccc(-c3ccc4c(c3)OCO4)cc12	none (no result: HIF act)
CCCCc1cc(=O)oc2cc(OCC(=O)N3CCOCC3)ccc12	none
Cc1nc(N)sc1C(=O)Nc1ccccc1	AHR activator 105.1 | AHR act confirm inactive | PXR counter 22.9
CCOc1ccc(NC(=O)CSc2nncc(=O)[nH]2)cc1	none
Cc1ccc2[nH]c(-c3ccccc3)cc(=O)c2c1	AHR activator 135 | AHR act confirm inactive | PXR counter 57
Cc1ccsc1/C=N/NC(=O)c1c[nH]c2ccccc12	AHR activator 101.5 | AHR act confirm 142.1 | PXR counter 41.6
O=C1C=C(c2cccc(Br)c2)C[C@@H](c2ccc3c(c2)OCO3)C1	AHR activator 86 (no result: HIF act) | AHR act confirm 83 | PXR counter 33
O=C(N/N=C/C1CC2CCC1C2)c1c[nH]c2ccccc12 (centres undefined)	AHR activator 86.8 | AHR act confirm inactive | PXR counter inactive
Cc1ccc(-n2c(SCC(=O)N/N=C/c3c(C)nn(-c4ccccc4)c3C)nc3ccccc3c2=O)cc1	none
COc1cc(NC(=O)c2cc(Br)cc(C)c2OC)ccc1NC(=O)C(C)C	none
Cc1c(C(=O)c2ccc(Cl)cc2Cl)cnc2cc3c(cc12)OCO3	none
CC(=O)Nc1nc(C)c(-c2csc(Nc3ccccn3)n2)s1	AHR activator 116, HIF act inconclusive | AHR act confirm 108 | PXR counter 32
COc1cccc(/C=N/Nc2nc3ccccc3[nH]2)c1OC	none
Cc1nc(/N=C\N(C)C)sc1C(=O)Nc1ccccc1	AHR activator 108.5 | AHR act confirm 129.5 | PXR counter 10.7
O=C1c2ccccc2C(=O)N1c1ccc(Cl)cc1	AHR activator 87.8 (no result: ABCB6 inh MLPCN, GAA850 FXN act, SR-BI DiI-HDL act, SR-BI DiI inh) | AHR act confirm 61.9 | PXR counter 13.2
CCCc1nc2oc3ccccc3c(=O)c2c(=O)n1-c1ccc(C)cc1	AHR activator 81 (no result: SR-BI DiI-HDL act, SR-BI DiI inh) | AHR act confirm 76 | PXR counter 68
CNC(=O)C(=O)NCC(c1cccs1)S(=O)(=O)c1ccc(C)cc1 (centres undefined)	none
CC1=NN(c2ccccc2)C(=O)C1N=Nc1ccccc1 (centres undefined)	none
Cc1cc(C(=O)N/N=C/c2c(C)[nH]n(-c3ccccc3)c2=O)n[nH]1	none
c1ccc(Nc2nc(-c3cccs3)cs2)nc1	AHR activator 117 | AHR act confirm 155 | PXR counter 23
Fc1ccc(-c2csc(NC(=S)Nc3ccccc3)n2)cc1	AHR activator 84 | AHR act confirm 79 | PXR counter 32
COC(=O)c1cc(NC(=O)COC(=O)C2CCC2)cc(C(=O)OC)c1	none
N/C(=N\OC(=O)c1cccc2ccccc12)c1cccnc1	AHR activator 85 | AHR act confirm 55 | PXR counter 15
COc1ccccc1NC(=O)Cc1nnc(SCC(=O)Nc2ccccc2F)n1C	none
CC1=CCC2C(=O)N(c3ccc(C)c(Br)c3)C(=O)C2C1 (centres undefined)	AHR activator 90 | AHR act confirm inactive | PXR counter 87
CCc1noc(C)c1C(=O)Nc1nc(-c2ccc(F)cc2)c(C)s1	AHR activator 95 | AHR act confirm 85 | PXR counter 28
COc1ccc2nc(NC(=O)CSc3nc(SC)ns3)sc2c1	none
O=C(CCc1ccccc1)NCC1OCCc2ccccc21 (centres undefined)	none (no result: SR-BI DiI-HDL act, SR-BI DiI inh)
Fc1ccc(N/N=C2/CC(c3ccccc3)Oc3ccccc32)c(F)c1 (centres undefined)	AHR activator 98 | AHR act confirm 90 | PXR counter 26
O=[N+]([O-])c1ccccc1-c1nc(-c2ccc(Br)o2)no1	AHR activator 112 | AHR act confirm 109 | PXR counter 47
CC(=O)Nc1cccc(-c2csc(Nc3ccccn3)n2)c1	AHR activator 85 | AHR act confirm 74 | PXR counter inactive
S=c1[nH]c2ccccc2n1CCOc1ccccc1	AHR activator 96 | AHR act confirm 102 | PXR counter 77
CCOC(=O)N/N=C/c1cn(CCCOc2ccccc2)c2ccccc12	AHR activator 105 | AHR act confirm 85 | PXR counter 34
Cc1noc(C)c1COc1ccccc1C(=O)NNC(=O)c1ccccc1F	ABCB6 inh MLPCN inconclusive, AHR activator 91.8 (no result: HIF act) | AHR act confirm 116.8 | PXR counter 72.6
CCC(C)N(C(=O)Cn1nnc2ccccc21)C(C(=O)NCc1ccco1)c1cccc(OC)c1 (centres undefined)	none
Clc1ccc(C2Nc3ccccc3-n3cccc32)cc1 (centres undefined)	none
CCOC(=O)c1sc(Nc2nc3c(OC)cccc3s2)cc1C	AHR activator 107.7 | AHR act confirm 88.1 | PXR counter 60.9
CC(=O)Nc1cccc(-c2csc(Nc3ccc(Cl)cn3)n2)c1	none
O=C(Nc1ccccc1C(=O)NCCc1ccccc1)c1ccco1	AHR activator 110 | AHR act confirm 102 | PXR counter 42
CCCc1cc(=O)oc2cc(C)cc(OCC(=O)Nc3cccnc3)c12	AHR activator 116 | AHR act confirm 82 | PXR counter 26
COc1cc2[nH]c(-c3ccc(C)cc3)cc(=O)c2cc1OC	AHR activator 134 | AHR act confirm 78 | PXR counter 13
COc1ccc(-c2nc3ccccn3c2NCc2ccc3c(c2)OCO3)cc1	none
COc1cc2cc(-c3ccc(OC)c(OC)c3C)nc(N)c2cc1OC	none (no result: SR-BI DiI-HDL act, SR-BI DiI inh)
Cc1ccc(NC(=O)N2CCCCCC2)cc1C	none
COc1ccc(-c2sc3cc4c(cc3c2C#Cc2cncn2C)OCO4)cc1	AHR activator 82 (no result: HIF act) | AHR act confirm 103 | PXR counter 15
Cc1ccc(Cn2cc(SCC(=O)Nc3nccs3)c3ccccc32)cc1	none
Nn1c(SCCOc2ccccc2)nnc1-c1cccnc1	none
CCN1CCn2c3c(c4cc(C)ccc42)CCCC31 (centres undefined)	AHR activator 80.9 | AHR act confirm 105.2 | PXR counter 11.0
COc1ccc(S(=O)(=O)N2CCCC2C(=O)Nc2nc3c(s2)CCCC3)cc1 (centres undefined)	none
